From PubChem BioAssay AID602485 (The Scripps Research Institute Molecular Screening Center, 2012) come the findings set out here.

Calls of active or inactive are those of the source.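 The calls were made as follows: active = at least 50% ABHD10 inhibition in mouse heart after 25 mg/kg, and no other enzyme inhibited 50% at any dose; inactive = the rest.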

Assay [1] concerns the target Palmitoyl-protein thioesterase ABHD10, mitochondrial (Mus musculus) (UniProt Q6PE15). The assay is described as follows: in vivo ABHD10 engagement and hydrolase selectivity – gel-based competitive ABPP, fluorescence, mouse heart, in vivo study for PME-1 inhibitor project, late-stage follow-up (AID 602485). The settings on record: C57BL/6 mice i.p., heart proteome, FP-Rh gel ABPP, stronger effect = higher value. In a few lines:
(§1)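 System: C57BL/6 mouse heart soluble proteome. Reagent: FP-Rh activity-based probe, 1 µM final. Schedule: 6 h in vivo exposure, probe labelling 30 min at 25 °C. Technique: in-gel fluorescence after SDS-PAGE. Evaluation: percent inhibition from band integrated optical density versus vehicle. Control set: vehicle-dosed mice as high control, blank gel background as low.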

Experiment in assay [2]: as above
The following applies: C57BL/6 mice i.p., heart proteome, FP-Rh gel ABPP; anti-targets at any tested dose. The gist of the method: as §1

For orientation: inhibition means how much of the control response was suppressed.

Sequence of Palmitoyl-protein thioesterase ABHD10, mitochondrial (Mus musculus) (Q6PE15 whole entry, looked up): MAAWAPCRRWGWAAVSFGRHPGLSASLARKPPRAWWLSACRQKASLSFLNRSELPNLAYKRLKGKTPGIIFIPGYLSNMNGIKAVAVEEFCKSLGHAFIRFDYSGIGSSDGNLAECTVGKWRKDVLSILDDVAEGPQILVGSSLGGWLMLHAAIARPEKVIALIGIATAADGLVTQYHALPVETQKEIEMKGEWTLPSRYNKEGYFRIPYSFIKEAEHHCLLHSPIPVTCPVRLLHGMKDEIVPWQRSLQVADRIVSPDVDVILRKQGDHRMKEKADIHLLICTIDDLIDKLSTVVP

Take `CC[C@@]1(c2ccc(C)cc2)C(=O)N(C(=O)OC(C)C)N1C(=O)OC(C)C`: the inhibition in assay [1] is 99%; in assay [1] (inhibition at 6 mg/kg), 10%; in assay [1] (inhibition at 13 mg/kg), 60%. For the same compound, the result in assay [2] was inactive.
